Where two headings read alike, the source gives them in different places.
Key:
[1] = test system: TNF-α levels in the plasma; experiment: Measurement of TNF-α production in plasma of LPS-treated SD rats; assay type: in vivo, female Sprague Dawley rats; settings: LPS 5 mg/Kg i.p., blood 2 h after LPS; for TNF-α plasma level: LPS group 1623 pg/mL
How it was run: (§1)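 Female Sprague Dawley rats, 200-250 g, n = 5 per group. Oral doses are given at 12 h intervals: test compound at 20 and 40 mg/Kg, vehicle 10 % Tween 80, or dexamethasone 5 mg/Kg as positive control. LPS 5 mg/Kg is given i.p. 2 h after the final dose. Blood is taken 2 h (TNF-α) or 6 h (IL-1ß) after LPS. Plasma is assayed by rat sandwich ELISA. Mean ± SD, one-way ANOVA with Dunnett's test.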

[2] = test system: IL-1ß levels in the plasma; experiment: Measurement of IL-1ß production in plasma of LPS-treated SD rats; assay type: in vivo, female Sprague Dawley rats; settings: LPS 5 mg/Kg i.p., blood 6 h after LPS; for IL-1ß plasma level: LPS group 912 pg/mL
How it was run: as §1

[3] = test system: NO release in LPS stimulated J774A.1 cells; experiment: NO inhibitory assay; assay type: cell-based; settings: Mus musculus, J774.A1, 24 h, read-out: IC50 for NO inhibition J774A.1
How it was run: (§2)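 Cells are kept in DMEM with 10 % heat-inactivated FBS and antibiotics under 5 % CO2 at 37 °C. They are pretreated 1 h with varied concentrations of test compound (DMSO/water), then stimulated with 1 µg/mL LPS (E. coli 026:B6) for 24 h at 37 °C. Supernatant is mixed 1:1 with modified Griess reagent for 30 min and read at 540 nm. Curcumin and L-NAME serve as standards. Triplicates.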

[4] = test system: TNF-α production in LPS stimulated J774A.1 cells; experiment: TNF-α assay; assay type: cell-based; settings: Mus musculus, J774.A1, 6 h, read-out: IC50 for inhibition of TNF-α J774A.1
How it was run: (§3)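 Cells cultured in DMEM with heat-inactivated 10 % FBS, penicillin and streptomycin at 37 °C, 5 % CO2. Test compound in DMSO/water is added at several concentrations for 1 h, then LPS (E. coli 026:B6) 1 µg/mL is added. Incubation runs 6 h for TNF-α and 12 h for IL-1ß. Supernatant cytokine is measured by mouse sandwich ELISA at 450 nm, with curcumin and dexamethasone as standards. Triplicates.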

[5] = test system: TNF-α production in LPS stimulated RAW 264.7 cells; experiment: TNF-α assay; assay type: cell-based; settings: Mus musculus, RAW264.7, 6 h, read-out: IC50 for inhibition of TNF-α RAW 264.7
[6] = test system: NO release in LPS stimulated RAW 264.7 cells; experiment: NO inhibitory assay; assay type: cell-based; settings: Mus musculus
How it was run: as §2

[7] = test system: IL-1ß production in LPS stimulated RAW 264.7 cells; experiment: IL-1ß assay; assay type: cell-based; settings: Mus musculus, RAW264.7, 12 h, read-out: IC50 for inhibition of IL-1β RAW 264.7
How it was run: as §3

[8] = test system: IL-1ß production in LPS stimulated J774A.1 cells; experiment: IL-1ß assay; assay type: cell-based; settings: Mus musculus, J774.A1, 12 h, read-out: IC50 for inhibition of IL-1β J774A.1
[9] = RAW264.7, 24 h, read-out: IC50 for NO inhibition RAW 264.7
[10] = RAW264.7, read-out: IC50 for NO inhibition, range over both cells

| SMILES | IC50 [3] [µM] | IC50 [4] [µM] | IC50 [5] [µM] | IC50 [6, 9] [µM] | IC50 [6, 10] [µM] | IC50 [7] [µM] | IC50 [8] [µM] | reduction of TNF-α production ([1]; 5 mg/kg p.o.) [%] | TNF-α plasma level ([1]; 5 mg/kg p.o.) [pg/mL] | reduction of IL-1ß production ([2]; 5 mg/kg p.o.) [%] | IL-1ß plasma level ([2]; 5 mg/kg p.o.) [pg/mL] | reduction of TNF-α production ([1]; 40 mg/kg p.o.) [%] | TNF-α plasma level ([1]; 40 mg/kg p.o.) [pg/mL] | reduction of IL-1ß ([2]; 40 mg/kg p.o.) [%] | IL-1ß plasma level ([2]; 40 mg/kg p.o.) [pg/mL] |
| --- | --- | --- | --- | --- | --- | --- | --- | --- | --- | --- | --- | --- | --- | --- | --- |
| C[C@@H]1C[C@H]2[C@@H]3CCC4=CC(=O)C=C[C@]4(C)[C@@]3(F)[C@@H](O)C[C@]2(C)[C@@]1(O)C(=O)CO [Dexamethasone, reference compound] |  |  |  |  |  |  |  | 75.8 | 394 | 63.0 | 338 |  |  |  |  |
| CCOC(=O)c1cc(O)c(O)c(O)c1 [compound 3, ethyl gallate] |  | 23.4 ± 2.67 | 17.3 ± 4.61 |  |  | 36.9 ± 3.35 | 39.5 ± 2.86 |  |  |  |  |  |  |  |  |
| CC/C=C\C[C@H]1C(=O)CC[C@@H]1CC(=O)O [compound 11, jasmonic acid] | 21.3 ± 1.35 | 41.4 ± 1.67 | 39.4 ± 2.85 | 29.4 ± 1.65 | 21.3 to 29.4 | 57.9 ± 0.61 | 59.2 ± 2.25 |  |  |  |  | 48.9 | 830 | 54.2 | 418 |
| O=C(O)/C=C/c1ccc(O)c(O)c1 [compound 7, Caffeic acid] | 78 ± 3.94 | 49.6 ± 1.33 | 45 ± 1.93 | 19.2 ± 4.97 |  | 59.3 ± 2.94 | 62.3 ± 2.94 |  |  |  |  |  |  |  |  |

More lines, main results first:

| IC50 [3] [µM] | IC50 [4] [µM] | IC50 [5] [µM] | IC50 [6, 9] [µM] | IC50 [6, 10] [µM] | IC50 [7] [µM] | IC50 [8] [µM] | SMILES | reduction of TNF-α production ([1]; 5 mg/kg p.o.) [%] | TNF-α plasma level ([1]; 5 mg/kg p.o.) [pg/mL] | reduction of IL-1ß production ([2]; 5 mg/kg p.o.) [%] | IL-1ß plasma level ([2]; 5 mg/kg p.o.) [pg/mL] | reduction of TNF-α production ([1]; 40 mg/kg p.o.) [%] | TNF-α plasma level ([1]; 40 mg/kg p.o.) [pg/mL] | reduction of IL-1ß ([2]; 40 mg/kg p.o.) [%] | IL-1ß plasma level ([2]; 40 mg/kg p.o.) [pg/mL] |
| --- | --- | --- | --- | --- | --- | --- | --- | --- | --- | --- | --- | --- | --- | --- | --- |
| 31.5 ± 1.25 | 25.2 ± 2.56 | 22.4 ± 1.08 | 27.2 ± 4.51 | 27.2 to 31.5 | 29.2 ± 3.69 | 31.2 ± 2.64 | CC(/C=C/C=C(\C)C(=O)O[C@@H]1O[C@H](CO[C@@H]2O[C@H](CO)[C@@H](O)[C@H](O)[C@H]2O)[C@@H](O)[C@H](O)[C@H]1O)=C\C=C\C=C(C)\C=C\C=C(/C)C(=O)O[C@@H]1O[C@H](CO[C@@H]2O[C@H](CO)[C@@H](O)[C@H](O)[C@H]2O)[C@@H](O)[C@H](O)[C@H]1O [compound 14, crocin] |  |  |  |  | 48.4 | 836 | 50.2 | 456 |
| 21.2 ± 1.36 |  | 25.2 ± 2.48 | 19.2 ± 1.53 | 19.2 to 21.2 | 64.2 ± 2.53 | 65.8 ± 1.86 | N[C@@H](Cn1ccc(=O)c(O)c1)C(=O)O [compound 12, L-mimosine] |  |  |  |  | 60.7 | 639 | 16.3 | 763 |
|  | 29.3 ± 3.12 | 23.8 ± 2.14 |  |  | 42.1 ± 3.62 | 47.6 ± 1.67 | O=C(O)c1cc(O)c(O)c(O)c1 [compound 10, gallic acid] |  |  |  |  |  |  |  |  |
| 25.6 ± 2.47 | 22.2 ± 3.83 | 20.4 ± 2.48 | 23.4 ± 2.62 | 23.4 to 25.6 | 35.4 ± 2.34 | 41.1 ± 1.69 | CC(/C=C/C=C(\C)C(=O)O)=C\C=C\C=C(C)\C=C\C=C(/C)C(=O)O [compound 4, crocetin] |  |  |  |  | 43.6 | 914 | 39.8 | 549 |

Reference: article PMC4464187 (EXCLI Journal, 2014)
